# Published values from different studies.
# Lines come from different studies, so protocols differ. pEC50, pIC50, pKi: −log10 of the molar value.
# CNR1: Cannabinoid receptor 1 (CNR1, Homo sapiens, UniProt P21554)
# TBXA2R: Thromboxane A2 receptor (TBXA2R, Homo sapiens, UniProt P21731)
# PFF0160c: Dihydroorotate dehydrogenase (quinone), mitochondrial (PFF0160c, Plasmodium falciparum, UniProt Q08210)
Compound,target,assay,setting,quantity,result
C=C/C=C/CCN1CCC(O)(c2cccc(Br)c2)C1 (stereo not shown),"5-hydroxytryptamine receptor 2A (HTR2A, Homo sapiens, UniProt P28223)","calcium signal, antagonist",,pIC50,4.80
CCCCCc1cc(O)c2c(c1)OC(C)(CCC=C(C)C)C=C2 (stereo not shown),CNR1,cell-free assay,,pKi,< 6.00
COC(=O)c1cc(N(C)C(=O)c2ccn3ncc(-c4ccc(C(=O)O)cc4)c3c2)ccc1Cl,TBXA2R,cell-free assay,,pIC50,< 4.52
CC[C@@](O)(c1cnc(C(F)(F)F)c(Cl)c1)c1c2ccn(C3CC3)c(=O)c2nn1C,PFF0160c,"enzyme activity, inhibitor",,pIC50,7.90
CCC(CC)(NC(=O)c1ccc(C2CC2)c(Cc2ccc(F)cc2)n1)C(=O)NCCOCCOCCNC(=O)c1ccc2c(c1)C1(OC2=O)c2ccc(N(C)C)cc2[Si](C)(C)c2cc(N(C)C)ccc21,CNR1,"ligand displacement, radioligand",cell membranes,pKi,6.34
O=C(N=Nc1c(O)n(CCCCCF)c2ccccc12)c1ccccc1,CNR1,"β-arrestin recruitment, agonist",,pEC50,5.74
CCn1cc(C)c2c([C@@H](N)c3ccc(C(F)(F)F)nc3)n(C)nc2c1=O,PFF0160c,"enzyme activity, inhibitor",,pIC50,6.00
CNC(=O)c1ccc(-c2cnn3ccc(C(=O)N(C)c4ccc(Cl)c(C(=O)OC)c4)cc23)cc1,TBXA2R,cell-free assay,,pIC50,< 4.52
Cc1c(Cc2ccc(C(F)(F)F)cc2)n[nH]c1C(=O)NC1CC1,PFF0160c,"enzyme activity, inhibitor",,pIC50,< 4.52
O=C(N=Nc1c(O)n(CC2CCCCC2)c2ccccc12)c1ccccc1,CNR1,"ligand displacement, radioligand",cell membranes,pKi,7.15
Cn1nc2c(=O)n(C3CC3)ncc2c1[C@](O)(c1ccc(C(F)(F)F)c(C#N)c1)C(F)(F)F,PFF0160c,"enzyme activity, inhibitor",,pIC50,7.60
C=C1CC/C=C(\C)CC[C@@H]2[C@@H]1CC2(C)C,CNR1,"ligand displacement, radioligand",,pKi,< 5.00
C=CCCCn1c(O)c(N=NC(=O)c2ccccc2)c2ccccc21,CNR1,"ligand displacement, radioligand",cell membranes,pKi,5.78
